Laboratory results as given in paper PMC6148399 (SLAS discovery : advancing life sciences R & D, 2018).
pIC50, pKi: −log10 of the molar value.

Tests used:
[1] = target: T1, human IP6K2 (Homo sapiens, UniProt Q9UHH9); experiment: IP6K2 TR-FRET assay for ADP detection; assay type: biochemical; settings: read-out: IC50 for IP6K2; TR-FRET Adapta, 400 nM IP6K2, 10 µM ATP, 10 µM InsP6
T1 sequence (Q9UHH9 1-426): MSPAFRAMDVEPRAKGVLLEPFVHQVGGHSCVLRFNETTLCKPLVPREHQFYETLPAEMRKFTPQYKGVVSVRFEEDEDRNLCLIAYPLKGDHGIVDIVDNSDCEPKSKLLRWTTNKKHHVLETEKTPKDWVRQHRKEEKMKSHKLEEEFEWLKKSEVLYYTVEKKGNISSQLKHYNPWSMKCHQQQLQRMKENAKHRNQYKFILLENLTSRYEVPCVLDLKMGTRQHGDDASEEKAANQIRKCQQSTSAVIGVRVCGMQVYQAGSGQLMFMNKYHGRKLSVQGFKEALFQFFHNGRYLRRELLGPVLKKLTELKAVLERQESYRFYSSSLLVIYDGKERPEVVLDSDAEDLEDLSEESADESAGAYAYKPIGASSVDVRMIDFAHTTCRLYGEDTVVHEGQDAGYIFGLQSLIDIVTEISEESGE
How it was run: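 Buffer: 50 mM HEPES pH 7.5, 0.01% Brij-35, 10 mM MgCl2, 1 mM EGTA. Test compound (3-fold, 10-point dilutions) preincubated 10–20 min at room temperature with enzyme, then ATP/InsP6 added; 30 min reaction. Detection: 2 nM Eu-anti-ADP antibody, 12 nM ADP tracer, 10 mM EDTA (final), 30 min. 665/615 nm ratio; inhibition scaled DMSO-only (0%) to no-enzyme (100%); ~20% ATP turnover.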

[2] = target: IP6K1 (Homo sapiens, UniProt Q92551); settings: cited from earlier work
IP6K1, sequence (Q92551 whole entry, species assumed): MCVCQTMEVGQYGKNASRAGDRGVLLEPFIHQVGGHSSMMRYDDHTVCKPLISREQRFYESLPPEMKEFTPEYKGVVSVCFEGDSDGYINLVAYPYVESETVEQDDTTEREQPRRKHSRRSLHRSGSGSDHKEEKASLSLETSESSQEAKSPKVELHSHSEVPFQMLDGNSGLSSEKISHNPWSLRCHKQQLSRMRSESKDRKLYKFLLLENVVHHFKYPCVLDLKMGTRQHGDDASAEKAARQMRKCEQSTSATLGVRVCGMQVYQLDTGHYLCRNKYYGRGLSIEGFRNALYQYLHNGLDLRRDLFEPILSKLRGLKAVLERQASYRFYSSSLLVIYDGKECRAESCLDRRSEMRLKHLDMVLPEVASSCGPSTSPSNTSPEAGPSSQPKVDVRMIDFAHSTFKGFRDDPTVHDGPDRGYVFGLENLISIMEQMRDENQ

O=[N+]([O-])c1ccc(CNc2nc(NCc3cccc(C(F)(F)F)c3)nc3nc[nH]c23)cc1 [TNP, N2-(m-(trifluoromethyl)benzyl) N6-(p-nitrobenzyl)purine]
pIC50 [1]: 5.13
pIC50 ([2]; read-out: IC50 previously reported for IP6K1): 6.37
pKi ([2]; read-out: Ki previously reported for IP6K1): 6.62
